The text below walks through data of ChEMBL document CHEMBL1146124, “Kinesin spindle protein (KSP) inhibitors. Part 3: synthesis and evaluation of phenolic 2,4-diaryl-2,5-dihydropyrroles with reduced hERG binding and employment of a phosphate prodrug strategy for aqueous solubility” (Bioorg Med Chem Lett, 2006).

Structures are written as SMILES.

As a reminder, the half-life is how long it takes for the measured level to halve. High values mean slow loss, low ones fast loss. What is called clearance is the rate of elimination divided by the concentration. By EC50 is commonly meant the concentration needed to bring the measured effect to its halfway point. For orientation: IC50 means the point on the concentration scale where inhibition reaches its midpoint.

The nature of series [1]: Half life in dog at 0.4 mg/kg, iv. The conditions noted are these: in vivo. More on the design: dose 0.4 mg/kg, route intravenous. It is filed as ADME, organism-based, Canis lupus familiaris. In outline:
(§1)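 Given intravenously to dogs at 0.4 mpk, with DMSO as the vehicle.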

Series [2] is described as follows: Half life in rat at 1 mg/kg, iv. The note with it: in vivo. More on the design: dose 1 mg/kg, route intravenous. It is filed as ADME, organism-based. Put shortly: (§2)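 Given intravenously to rats at 1 mpk, with DMSO as the vehicle.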
The nature of series [3]: Plasma clearance in dog at 0.4 mg/kg, iv. It counts as ADME, organism-based, Canis lupus familiaris. More on the design: dose 0.4 mg/kg, route intravenous. In outline:
as §1

Series [4] is described as follows: Plasma clearance in rat at 1 mg/kg, iv. It counts as ADME, organism-based. More on the design: dose 1 mg/kg, route intravenous. In outline: as §2
The test system of series [5] is Canis familiaris. Briefly: Ratio of AUC's for parent compound after prodrug dosing and parent compound dosing in dog at 0.4 mg/kg, iv. It counts as ADME, organism-based, Canis lupus familiaris. More on the design: dose 0.4 mg/kg, route intravenous. The conditions noted are these: in vivo. In outline:
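Prodrug and parent were each given intravenously in DMSO to dogs at 0.4 mpk. The value is the AUC of parent after prodrug dosing divided by the AUC after direct parent dosing, expressed as a percentage.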

Series [6] deals with Rattus norvegicus. Briefly: Ratio of AUC's for parent compound after prodrug dosing and parent compound dosing in rat at 1 mg/kg, iv. It counts as ADME, organism-based. The note with it: in vivo. More on the design: dose 1 mg/kg, route intravenous. Put shortly: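 Prodrug and parent were each given intravenously in DMSO to rats at 1 mpk. The value is the AUC of parent after prodrug dosing divided by the AUC after direct parent dosing, expressed as a percentage.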

Series [7] deals with A2780. Put plainly: Mitotic arrest in A2780 cells. It counts as functional, cell-based. The conditions noted are these: Homo sapiens. In outline:
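M-phase arrest read out by antibody-based detection of phosphonucleolin. Values are the average of at least two determinations, with standard deviations of 25–50%.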

The target in series [8] is T1, Kinesin-like protein KIF11 (Homo sapiens, UniProt P52732).
T1 sequence (P52732 whole entry): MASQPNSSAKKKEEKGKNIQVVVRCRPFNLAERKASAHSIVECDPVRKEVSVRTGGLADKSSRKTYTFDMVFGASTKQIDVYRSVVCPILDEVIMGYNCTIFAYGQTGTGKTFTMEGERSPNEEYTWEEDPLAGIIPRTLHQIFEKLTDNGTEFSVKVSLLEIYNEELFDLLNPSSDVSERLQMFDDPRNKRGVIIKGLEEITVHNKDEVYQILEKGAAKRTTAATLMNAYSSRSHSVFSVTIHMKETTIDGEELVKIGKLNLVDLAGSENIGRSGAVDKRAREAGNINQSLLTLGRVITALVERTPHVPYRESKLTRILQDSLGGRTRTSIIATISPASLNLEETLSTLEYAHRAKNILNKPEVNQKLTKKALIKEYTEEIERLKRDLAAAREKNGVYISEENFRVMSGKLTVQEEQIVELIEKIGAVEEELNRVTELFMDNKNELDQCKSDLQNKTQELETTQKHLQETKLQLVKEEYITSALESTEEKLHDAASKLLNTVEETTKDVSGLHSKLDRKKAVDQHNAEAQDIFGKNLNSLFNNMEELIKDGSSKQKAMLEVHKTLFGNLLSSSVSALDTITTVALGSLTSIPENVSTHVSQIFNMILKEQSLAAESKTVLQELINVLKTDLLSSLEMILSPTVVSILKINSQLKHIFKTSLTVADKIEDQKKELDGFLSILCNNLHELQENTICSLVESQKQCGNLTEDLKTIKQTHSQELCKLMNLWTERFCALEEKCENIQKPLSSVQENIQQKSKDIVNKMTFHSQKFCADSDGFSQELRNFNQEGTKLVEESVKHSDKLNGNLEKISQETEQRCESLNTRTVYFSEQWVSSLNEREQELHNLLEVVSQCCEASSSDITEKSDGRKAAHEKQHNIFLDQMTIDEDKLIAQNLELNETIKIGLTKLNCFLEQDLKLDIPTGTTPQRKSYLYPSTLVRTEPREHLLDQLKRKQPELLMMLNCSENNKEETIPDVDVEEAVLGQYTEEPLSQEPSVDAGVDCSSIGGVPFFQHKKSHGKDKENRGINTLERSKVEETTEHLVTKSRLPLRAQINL
Briefly: Inhibition of KSP by ATPase assay.

For series [9], the target named is Voltage-gated inwardly rectifying potassium channel KCNH2 (Homo sapiens, UniProt Q12809). Put plainly: Inhibitory activity against human hERG receptor expressed in HEK cells. A general note: hERG is a cardiac potassium channel; its block is linked to QT prolongation.
Voltage-gated inwardly rectifying potassium channel KCNH2, sequence (Q12809 whole entry): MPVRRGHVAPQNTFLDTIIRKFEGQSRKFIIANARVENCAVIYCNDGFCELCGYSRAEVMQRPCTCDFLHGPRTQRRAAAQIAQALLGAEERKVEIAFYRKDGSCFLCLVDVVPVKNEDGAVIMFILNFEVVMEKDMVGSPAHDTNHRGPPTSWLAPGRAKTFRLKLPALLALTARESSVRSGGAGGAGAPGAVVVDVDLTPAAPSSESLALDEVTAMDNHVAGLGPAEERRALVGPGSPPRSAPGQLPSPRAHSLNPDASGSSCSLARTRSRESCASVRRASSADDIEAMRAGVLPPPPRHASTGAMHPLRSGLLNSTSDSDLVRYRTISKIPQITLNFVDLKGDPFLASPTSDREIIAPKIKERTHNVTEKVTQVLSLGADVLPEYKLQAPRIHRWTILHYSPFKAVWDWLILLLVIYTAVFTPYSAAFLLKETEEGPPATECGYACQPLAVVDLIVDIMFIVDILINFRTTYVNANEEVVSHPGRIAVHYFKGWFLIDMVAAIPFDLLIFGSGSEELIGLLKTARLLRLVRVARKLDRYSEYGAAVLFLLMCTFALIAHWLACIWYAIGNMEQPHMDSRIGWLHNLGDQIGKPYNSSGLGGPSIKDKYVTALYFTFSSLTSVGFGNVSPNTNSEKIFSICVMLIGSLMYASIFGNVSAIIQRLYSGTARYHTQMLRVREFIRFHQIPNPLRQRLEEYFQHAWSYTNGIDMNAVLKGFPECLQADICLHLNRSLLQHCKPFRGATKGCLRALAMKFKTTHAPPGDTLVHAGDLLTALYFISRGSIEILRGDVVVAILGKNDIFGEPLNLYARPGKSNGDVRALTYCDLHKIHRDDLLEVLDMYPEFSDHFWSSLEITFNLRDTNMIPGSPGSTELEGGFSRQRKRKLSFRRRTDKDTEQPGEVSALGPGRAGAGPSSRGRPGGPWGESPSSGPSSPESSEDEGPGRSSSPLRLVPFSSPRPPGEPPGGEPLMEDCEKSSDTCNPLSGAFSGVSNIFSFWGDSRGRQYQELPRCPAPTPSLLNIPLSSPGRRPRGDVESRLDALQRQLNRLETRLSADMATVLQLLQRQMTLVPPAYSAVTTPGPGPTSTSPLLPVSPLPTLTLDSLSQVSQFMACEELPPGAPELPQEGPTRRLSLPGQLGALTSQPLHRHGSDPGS

As to `CC(C)(C)[C@H](NC(=O)OCCO)C(=O)N1CC(c2cc(F)ccc2F)=C[C@H]1c1ccccc1`, the figures for the half-life in [1] and in series [2] were 168 min and 18 min, respectively. Further, the results for the clearance in [3] and in series [4] were 11 mL/min/kg and 68 mL/min/kg, respectively. In addition, the “Ratio AUC” value in series [5] worked out at 38%; in series [6], 57%.

In the case of `CC(C)(C)[C@H](NC(=O)OCCOP(=O)(O)O)C(=O)N1CC(c2cc(F)ccc2F)=C[C@H]1c1ccccc1`, the half-life in series [1] and in [2] was < 6 min throughout.

In the case of `N[C@H](C(=O)N1CC(c2cc(F)ccc2F)=C[C@H]1c1cccc(O)c1)C1CC1`, in series [7], the EC50 was found to be 3 nM. In series [8], this compound registered an IC50 of 0.5 nM.

Regarding `CN(CCO)C(=O)N1CC(c2cc(F)ccc2F)=C[C@H]1c1cccc(O)c1`, a half-maximal effect in [7] (EC50) was put at 9.1 nM. Moreover, the IC50 in series [8] came out at 4 nM.

Regarding `CC(C)(C)[C@H](O)C(=O)N1CC(c2cc(F)ccc2F)=C[C@H]1c1cccc(O)c1`, in [7], the EC50 came out at 2.6 nM. The compound also returned an IC50 in series [8] of 1.3 nM.

On to `CN(C)C(=O)N1CC(c2cc(F)ccc2F)=C[C@H]1c1cccc(OP(=O)(O)O)c1`, for which the figures for the half-life in series [1] and in series [2] were 15 min and 9 min, respectively.

In turn, `O=C([C@@H](O)C1CC1)N1CC(c2cc(F)ccc2F)=C[C@H]1c1cccc(O)c1` came in with an EC50 in [7] of 3.1 nM. The compound further had an IC50 in [8] of 2.9 nM.

Regarding `CC(C)(C)C(=O)N1CC(c2cc(F)ccc2F)=C[C@H]1c1cccc(O)c1`, the IC50 in series [9] amounted to 7800 nM; in series [8], 13 nM. A half-maximal effect in series [7] (EC50) was put at 37 nM.

With `CC(C)[C@H](N)C(=O)N1CC(c2cc(F)ccc2F)=C[C@H]1c1cccc(O)c1`, the midpoint of the response in series [7], the EC50, lay at 3.3 nM. The compound further gave an IC50 in [8] of 1.2 nM.

For the compound `CN(C)C(=O)N1CC(c2cc(F)ccc2F)=C[C@H]1c1cccc(O)c1`, the half-life is 90 min in [1] and 18 min in [2]. Also, in [7], the midpoint of the response, the EC50, lay at 22 nM. The compound also showed an IC50 in series [8] of 7 nM. In addition, the clearance in series [3] amounted to 13 mL/min/kg; in series [4] it was 68 mL/min/kg.

The compound `CN(C(=O)N1CC(c2cc(F)ccc2F)=CC1c1cccc(O)c1)C1CCNCC1` (racemic) gave an EC50 in [7] of 8.5 nM. Also, the IC50 in series [8] stood at 5.5 nM.
